Bioassay records as filed in PubChem BioAssay.
Compounds with a hit are over-represented: about 4.3% of the library has one in this group of screens.
CAL PDZ FP-1 = blocks peptide binding to the human CAL PDZ domain; Q9HD26; purified CAL PDZ, TMR-peptide fluorescence polarization, 1 h; inhibition, % at 24.9 µM; 0.92% of 300,000 active;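 active = mean inhibition of at least 30% with at least half of replicates also reaching 30%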;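 also: 0% = DMSO neutral control and 100% = excess unlabeled competitor peptide PRC23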
Rtt109 HAT inh = inhibitors of Candida albicans Rtt109/Vps75 histone acetyltransferase | 0.16% of 330,000 active | inhibition, % at 34.9 µM | purified Rtt109/Vps75, ThioGlo CoA-SH fluorescence, 4 h | AID 540336;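 active = inhibition of at least 50% in every replicate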
Target sequence (Q5AAJ8 whole entry, looked up): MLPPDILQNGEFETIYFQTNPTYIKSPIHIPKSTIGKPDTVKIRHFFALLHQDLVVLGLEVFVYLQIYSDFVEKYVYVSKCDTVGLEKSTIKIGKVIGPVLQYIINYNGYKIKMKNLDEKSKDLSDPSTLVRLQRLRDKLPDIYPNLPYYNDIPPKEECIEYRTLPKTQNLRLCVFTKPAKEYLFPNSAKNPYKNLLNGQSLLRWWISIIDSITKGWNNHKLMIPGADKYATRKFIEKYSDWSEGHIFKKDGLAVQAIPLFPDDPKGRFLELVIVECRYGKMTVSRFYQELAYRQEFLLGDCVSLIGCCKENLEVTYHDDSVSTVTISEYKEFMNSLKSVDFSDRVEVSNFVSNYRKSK
CAL PDZ FP-2 = inhibitors of human CAL PDZ peptide binding | inhibition, % at 20 µM | AID 504414 | 0.02% of 330,000 active | purified CAL PDZ, TMR-peptide fluorescence polarization, 1 h | Q9HD26;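 active = highest replicate inhibition of at least 40%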;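 also: plate controls were DMSO neutral control wells for no effect and unlabeled competitor peptide control wells for full effect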
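Material: tagged CAL PDZ domain; buffer or medium: 25 mM sodium phosphate pH 7.4, 150 mM NaCl, TCEP, IgG, Thesit; compound dosing: single point, 20 µM; schedule: 1 h incubation at room temperature before polarization reading; measured by: FP readout, S and P plane fluorescence; read-out basis: percent inhibition from loss of millipolarization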
Dyrk1A ADPGlo = inhibitors of rat Dyrk1A kinase; ADP-Glo luminescence, NFATc1 peptide; inhibition, % at 12.5 µM; 0.43% of 310,000 active; in the data active = inhibition above about 50%;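 also: plate controls were vehicle with enzyme for no effect and no enzyme for full effect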
ALR H2O2 inh = inhibitors of human sulfhydryl oxidase ALR. P55789. inhibition, % (no concentration beside the values). purified ALR, DTT oxidation, H2O2 HRP-luminol luminescence. 3.8% of 290,000 active;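 active = mean replicate inhibition above about 79%, with every replicate also reaching it, limit read from the data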
Target sequence (P55789 whole entry, looked up): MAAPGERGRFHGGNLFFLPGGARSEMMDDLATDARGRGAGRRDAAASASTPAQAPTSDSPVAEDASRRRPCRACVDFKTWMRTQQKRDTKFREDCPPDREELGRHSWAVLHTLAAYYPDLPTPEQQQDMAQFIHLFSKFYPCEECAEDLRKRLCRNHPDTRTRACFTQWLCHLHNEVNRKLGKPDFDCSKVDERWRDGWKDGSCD
* = called active by the depositor; ? = inconclusive; . = no result shown.

SMILES	CAL PDZ FP-1	Rtt109 HAT inh	CAL PDZ FP-2	Dyrk1A ADPGlo	ALR H2O2 inh
O=C(O)CNC(=O)CC1S/C(=N/N=C2/NC(=O)CS2)NC1=O (stereo not drawn)	1	-5	-2	-6	90*
Cc1ccc(-c2nc(Nc3cccc(C)c3)sc2CC(=O)O)cc1	.	7	-1	12	98*
O=C1CC(Nc2ccc(N3CCOCC3)cc2)C(=O)N1c1ccccc1F (stereo not drawn)	.	6	-1	4	99*
COC(=O)c1cc(NS(=O)(=O)c2cccc(Cl)c2)ccc1N1CCOCC1	-3	14	-1	.	39
COc1cc(CN2CCCCC2C(=O)Nc2ccc(Oc3ccccc3)nc2)ccc1O (stereo not drawn)	-3	2	0	-8	24
c1ccc2[nH]c(SCc3cn4cccnc4n3)nc2c1	3	3	0	-5	99*
Nc1cccc(NC(=O)c2ccco2)c1	-3	1	.	0	99*
O=c1c2sc3ccccc3c2[nH]c(=S)n1CCN1CCOCC1	-3	10	-1	-2	96*
CC1CCc2nc(/C(C#N)=C/c3cccnc3)sc2C1 (stereo not drawn)	-3	.	-3	-2	97*
COc1ccc(CSc2nc(C)cc(C)c2S(C)(=O)=O)cc1	-2	-3	-1	-2	5
Oc1ccc(N2Cc3ccccc3C2)cc1	2	.	-1	1	84*
CCN1C(=S)SC(=O)C1=C1C=C(C)N(Cc2ccco2)C(C)=C1	-5	0	-1	-3	99*
Cc1ccccc1NC(=O)CSc1nc2[nH]c(=O)cc(O)c2s1	-4	3	-2	3	.
CNC(=O)CCc1[nH]c2ccccc2c1Sc1ccccc1	-3	5	-1	1	98*
Cc1ccsc1-c1nc(CN2C[C@@H](C)O[C@@H](C)C2)c(C)o1	.	-3	0	0	-13
CC(NC(=O)c1cc(-c2ccccn2)nc2ccc(Cl)cc12)C1CCCO1 (stereo not drawn)	-6	2	-3	4	3
COC(=O)c1[nH]nc2c1C(=O)N(Cc1ccccc1)C2=O	0	0	0	2	7
CC(=O)n1c(=O)c2ccccc2c(=O)n1-c1ccccc1	-1	-8	-3	2	98*
COc1ccccc1NC(=O)CSc1nc(O)c(Cc2ccccc2)c(=O)[nH]1	0	-9	-2	-2	88*
CCOC(=O)N1CCC(=C(C#N)C(=O)Nc2cc(OC)ccc2OC)CC1	31*	-5	0	2	.
O=C(NNC(=S)Nc1ccccc1Cl)C1CC1	.	-1	-2	-4	30
O=C(NNC(=O)c1sccc1-n1cccc1)c1ccc(Cl)cc1	-3	15	0	-5	-8
O=C(O)c1cccc(Nc2nc3ccccc3nc2NS(=O)(=O)c2ccccc2)c1	.	1	-1	-4	11
CCOC(=O)C1=C(C)NC(C)=C(C(=O)OCC)C1C(=O)O	1	7	0	-5	5
CCc1ccc(N=C2NC(=O)/C(=C/c3ccc(OCC(=O)O)c(OC)c3)S2)cc1	.	-3	-2	36	.
SMILES	CAL PDZ FP-1	Rtt109 HAT inh	CAL PDZ FP-2	Dyrk1A ADPGlo	ALR H2O2 inh
Cc1cc(=O)[nH]c(SCC(=O)Nc2ccc3c(c2)CCC3)c1C#N	-2	2	0	7	49
Nc1cc(=O)[nH]c(SCC(=O)Nc2ccc(Br)cc2)n1	-7	10	-2	-6	98*
O=C(NCC1CC1)Nc1cccs1	-8	11	0	.	99*
CCC(NC(=O)Cc1c(C)c2cc3c(cc2oc1=O)OC(C)(C)CC3)C(=O)O (stereo not drawn)	-2	-13	0	5	.
COc1ccc(C(=O)NC(=S)N2CCNC(=O)C2)cc1Br	-1	-11	-2	7	0
O=C(COC(=O)COc1ccc(Nc2ccccc2)cc1)NCc1ccco1	-3	8	1	2	100*
CSc1ccc(CNc2ccccn2)cc1	-8	9	0	4	0
COc1cc(NC(=O)CSc2nc(=O)n(CCCN3CCOCC3)c3c2CCC3)cc(OC)c1	-4	-10	-5	21	99*
Cc1ccccc1CCN(C(=O)Cn1nnc2ccccc21)C(C(=O)NCC1CCCO1)c1nc2ccccc2n1C (stereo not drawn)	-1	-3	-2	-3	-1
COc1ccc(C(=O)N2CCN=C2SCc2cccnc2)cc1OC	.	-1	-1	-2	100*
Cc1ccc(C(=O)NCCC(=O)N2CCC3(CC2)NCCc2[nH]cnc23)cc1C	1	-5	-2	.	-7
CC(=O)/C(=N/Nc1ccccc1Cl)Sc1nnc(C(O)c2ccccc2)n1-c1ccccc1 (stereo not drawn)	2	-3	-1	-5	8
COc1ccc(C(=O)C2CCN(C(=S)Nc3ccc(F)cc3)CC2)cc1	0	2	-1	3	-3
COc1ccc(Cl)cc1-c1nc(SCC(=O)NC2CCCC2)n[nH]1	0	2	-1	-6	.
CCn1cnc2scc(-c3ccc(OC)cc3)c2c1=O	.	-6	0	42	1
CN(C)c1cccc(C(=O)NNC(=S)NC2CCCC2)c1	0	4	-3	3	99*
CCOC(=O)N1CCN(C(=O)c2ccccc2NC(=O)COc2ccccc2)CC1	-9	-3	1	-4	-2
Cc1ccc(NC(=O)OCc2cc(-c3ccccc3)on2)cc1	2	56*	0	-1	-16
COc1cc(C)c(NC(=O)Cc2ccsc2)cc1OC	-1	-9	-2	1	-25
Cc1ccc(C)c(-c2cc(C(=O)Nc3cccnc3)c3ccccc3n2)c1	-4	8	-3	2	-4
CCn1c(SCC(=O)NNC(=S)Nc2ccc(C)cc2)nnc1-c1ccc(Cl)cc1	0	1	-3	-2	97*
CC(C)c1ccc(C2c3[nH]c4ccccc4c3C[C@H]3C(=O)N(c4ccccc4C(=O)N4CCC[C@@H]4C(=O)O)C(=O)N23)cc1 (stereo partly drawn)	-2	20	0	0	98*
NNC(=O)c1nc[nH]c1C(=O)Nc1ccccc1	.	0	-4	0	1
Nc1c(S(=O)(=O)c2cccs2)c2nc3ccccc3nc2n1/N=C/c1cccc(O)c1	49*	-6	-2	10	-12
CCN(CC)c1ccc(C2C(C(=O)OCCOC)=C(C)NC3=C2C(=O)CC(C)(C)C3)cc1 (stereo not drawn)	0	-9	0	0	99*
CC(=O)Nc1ccc(N2C(=O)CSC2c2ccc([N+](=O)[O-])cc2)cc1 (stereo not drawn)	-8	-3	.	2	?
NC(=O)COc1ccccc1C(=O)O	-8	-6	0	.	87*
O/N=C/c1cc(Cl)ccc1OCc1cccc2ccccc12	.	.	.	.	-9
CCOC(=O)/C(=N\Nc1ccccc1Cl)N1CC(C)OC(C)C1 (stereo not drawn)	-7	-30	-2	-4	.
O=c1cc(-c2ccc(O)c(O)c2)oc2cc(O)cc(O)c12	2	1	-1	91*	?
